Source: PubChem BioAssay
ATG4B inhibitor – inhibitors of human ATG4B cysteine protease. Q9Y4P1. ATG4B cleavage of LC3-PLA2, NBD-HPC fluorescence, 1 h. inhibition, % at 8.33 µM. actives 0.51% (n = 340,000); in the data active means inhibition above about 40%
Target sequence (Q9Y4P1 whole entry, looked up): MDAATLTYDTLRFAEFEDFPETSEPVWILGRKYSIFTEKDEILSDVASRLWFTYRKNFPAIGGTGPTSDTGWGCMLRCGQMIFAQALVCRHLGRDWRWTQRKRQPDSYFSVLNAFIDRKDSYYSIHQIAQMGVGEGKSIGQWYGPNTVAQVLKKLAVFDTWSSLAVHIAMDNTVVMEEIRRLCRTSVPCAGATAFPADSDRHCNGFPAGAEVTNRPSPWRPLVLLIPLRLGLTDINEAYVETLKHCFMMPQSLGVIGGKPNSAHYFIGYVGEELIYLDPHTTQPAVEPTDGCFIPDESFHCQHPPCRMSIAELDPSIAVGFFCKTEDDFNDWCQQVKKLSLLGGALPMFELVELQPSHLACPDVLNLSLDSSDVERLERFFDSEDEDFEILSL
SENP1 inh – blocks the human SENP1 SUMO protease catalytic domain; Q9P0U3; recombinant SENP1 catalytic domain, CyPet-SUMO1-YPet FRET cleavage; inhibition, % at 10 µM; actives 0.21% (n = 360,000);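 active means inhibition at least 30% at 10 µM, raw YFP signal under a set limit, fluorescence ratio 0.5 to 1.5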;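 further: 0% = enzyme with DMSO and 100% = no enzyme wells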
Target sequence (Q9P0U3 419-644 limits assumed): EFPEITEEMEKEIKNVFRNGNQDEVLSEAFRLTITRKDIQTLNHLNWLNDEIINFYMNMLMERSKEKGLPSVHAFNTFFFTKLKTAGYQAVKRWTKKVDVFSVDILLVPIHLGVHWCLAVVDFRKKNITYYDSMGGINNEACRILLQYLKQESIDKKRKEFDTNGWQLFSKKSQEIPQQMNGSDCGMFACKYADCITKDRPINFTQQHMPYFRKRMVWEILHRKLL
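Assay system – human recombinant His6-tagged SENP1 catalytic domain enzyme · Input – SENP1 enzyme, 20 pM final · Buffer or medium – Tris pH 8 buffer plus EDTA, NaCl, BME, BSA, NP40, catalase · Schedule – 50 min reaction at room temperature · Technique – FRET read of cyan and yellow fluorescence · Control set – no-enzyme wells low, DMSO-plus-enzyme wells high control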
GRIN3A LBD mod – modulators (binders) of human NR3A ligand-binding domain; NR3A LBD differential scanning fluorimetry, Tm shift; 0% = protein alone, 100% = glycine-bound protein; Tm shift relative to glycine control, % at 25 µM; actives 2.5% (n = 340,000); AID 1259313;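 active means melting temperature shift of at least 10% of the positive control shift, at one fixed dose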
NadD block – blocks S. aureus nicotinate mononucleotide adenylyltransferase; purified NadD enzyme, colorimetric absorbance read-out; inhibition, % at 20 µM; actives 0.78% (n = 360,000); AID 602399; in the data active means inhibition above about 26%
UCH37 inh – inhibitors of human deubiquitinating enzyme UCH37. inhibition, % (no concentration beside the values). purified proteasome/UCH37, Ub-AMC cleavage fluorescence. Q9Y5K5. actives 0.33% (n = 330,000). AID 588478;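 active means mean inhibition over replicate wells above about 20%, limit read from the data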;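 further: 0% = compound-free wells with enzyme and 100% = wells lacking proteasome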
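Test system – human UCH37 enzyme supplied as purified proteasome complex · Incubation – 30 min preincubation with enzyme, 25 min cleavage at room temperature · Detection – AMC fluorescence from Ub-AMC cleavage, excitation 355 nm, emission 460 nm · Benchmarks – no-proteasome wells (full inhibition) and compound-free wells (no inhibition)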
NadD conf – confirmation of Staphylococcus aureus NadD inhibitors | inhibition, % at 20 µM | purified S. aureus NadD, colorimetric enzyme assay | shares compounds with NadD block | AID 624309 | actives 13% (n = 2,000); in the data active means inhibition mostly above about 42%, no sharp cut-off; inactive means mostly below about 42%
* = called active by the depositor; / = no result given; ! = not active in a repeat. An excerpt weighted towards active compounds, which were near 3.6% of everything screened.

SMILES	ATG4B inhibitor	SENP1 inh	GRIN3A LBD mod	NadD block	UCH37 inh	NadD conf
Cc1ccccc1NCCC(=O)Nc1ccc(F)cc1	-13	2	1	-3	7	/
CCOc1ccc(C=NNC(=O)c2cccc3ccccc23)c(OCC)c1	/	/	/	/	1	/
Cc1cc2nc(-c3ccco3)c(Cc3ccccc3C(F)(F)F)n2c(C)c1Br	/	-6	/	42*	/	28
S=c1[nH]nc(-c2cc(-c3ccco3)[nH]n2)n1-c1ccccc1	-3	0	3	4	2	/
O=[N+]([O-])c1ccccc1/C=C/C=N/n1c(-c2cc(-c3ccccc3)n[nH]2)n[nH]c1=S	9	1	8	42*	/	9
CC(C)C[C@H](NC(=O)C1(c2ccccc2)CCN(C(=O)OC(C)(C)C)CC1)C(=O)N1CCC[C@H]1C(=O)O	-2	2	1	-3	2	/
CCOc1ccc(/C=C/C(=O)c2cc(Br)ccc(=O)c2O)cc1	29	3	-18	32*	6	15
Oc1ccc2ccccc2c1/C=C/c1ccc2c(Br)cc(Br)c(O)c2n1	3	-31	15*	58*	/	33
O=C(Nc1c(C(=O)c2ccccc2)oc2ccccc12)c1cc(-c2ccccc2O)n[nH]1	25	-14	28*	34*	/	32
Cc1cc(C)c2sc(NNC(=O)c3ccc(S(=O)(=O)N4CCc5ccccc5C4)cc3)nc2c1	6	9	4	64*	3	56*
O=C1c2ccccc2C(=O)c2c1ccc1c(=O)n(C3CCCCC3)[nH]c21	-5	-3	-2	4	7	/
Cc1ccc(C=NNC(=O)c2nnn(-c3nonc3N)c2CN(C)C)s1	/	/	/	/	4	/
Fc1cccc(F)c1C=NN1CCOCC1	/	/	/	/	-2	/
COc1ccc(C)cc1Nc1n[n+](-c2ccccc2)c(-c2ccc(OC)c(OC)c2OC)s1	12	-3	0	9	6	/
Cc1ccc(-c2cc(C(=O)Nc3sc4c(c3C(=O)NCc3ccco3)CCC4)[nH]n2)c(O)c1	33	-85	21*	36*	-112	0
CCOc1ccc(NS(=O)(=O)c2ccc(Cl)c(N=Nc3c(O)[nH]c(=S)[nH]c3=O)c2)cc1Br	/	1	/	39*	/	63*
CCCC(=NCc1ccccc1)C1=C(O)C(C(=O)OC)C(C)(C)CC1=O (configuration not stated)	-20	1	1	-5	5	/
C(/C=C/c1ccccc1)=NN1CCN(c2ccccn2)CC1	/	/	/	/	5	/
CC1=Nc2ccc(C)cc2/C1=C/c1c(N)n2nc(CC(=O)N3CCOCC3)sc2nc1=O	-8	-60	7	6	-6	/
CCC(=O)NC(c1cccs1)c1cc([N+](=O)[O-])c2cccnc2c1OC (configuration not stated)	/	10	/	32*	/	26
Cc1oc2c(cc(NS(=O)(=O)c3ccc4c5c(cccc35)C(=O)N4)c3ccccc32)c1C(=O)OC(C)C	-26	-11	10	30*	-54	37*
O=C(Nc1ccc(Oc2ccc(NC(=O)Nc3ccc([N+](=O)[O-])cc3)cc2)cc1)Nc1ccc([N+](=O)[O-])cc1	11	3	/	32*	11	-4
CC1CCN(Cc2c(C(=O)N/N=C/c3ccc(C(F)(F)F)cc3)nnn2-c2nonc2N)CC1	4	-2	6	4	/	/
CC(CC(=O)NC1CCCC1)=NNC(=O)C1CCCCC1	/	/	/	/	5	/
CCOc1ccc(-c2nnc(SCC(=O)Nc3ccc4c(c3)c3ccccc3n4CC)n2N)cc1	3	1	-2	31*	-15	23
SMILES	ATG4B inhibitor	SENP1 inh	GRIN3A LBD mod	NadD block	UCH37 inh	NadD conf
Cn1c2ccccc2c2cc(/C=N/NC(=O)c3cc(O)ccc3O)ccc21	1	15	26*	49*	/	52*
O=C(CN(c1ccccc1)S(=O)(=O)c1ccccc1)NN=Cc1ccco1	/	/	/	/	4	/
O=C(Nc1ccc(Cl)cc1)NC1CCCC1Cc1ccco1 (configuration not stated)	32	-8	-3	0	2	/
CC(C)C[C@@H](CNC(=O)OC(C)(C)C)NC(=O)c1nc[nH]c1C(=O)N[C@@H](CC(C)C)C(=O)CNC[C@H](CC(C)C)NC(=O)c1nc[nH]c1C(=O)N[C@@H](Cc1c[nH]c2ccccc12)C(=O)OC(C)(C)C	-29	-1	-1	30*	-2	5
COc1ccc(C(=O)NC(=S)Nc2nc(-c3ccc(OC)c(Br)c3)cs2)cc1Br	-6	2	1	33*	/	0
CCc1ccc2[nH]c(=O)c(CN(CCN(C)C)C(=S)NCc3ccco3)cc2c1	-8	-7	0	37*	-7	-34
CC(C)C[C@H]1CN([C@@H](Cc2ccccc2)CN2CCC[C@H]2CN2C(=O)C(=O)NC[C@@H]2Cc2ccc(O)cc2)C(=O)C(=O)N1CC1CCCCC1	/	-1	/	31*	/	40
COCCN1C(=O)Cc2c1nc(N)c1c(N)nc(N3CCN(c4ccc(F)cc4)CC3)c(C#N)c21	3	-23	4	37*	-11	9
CCOC(=O)c1c(NC(=O)CSc2nnc(-c3c[nH]c4ccccc34)n2C)sc2c1CCCC2	-11	0	0	33*	3	25
COc1ccc2ccccc2c1C=NNC(=O)c1cccc([N+](=O)[O-])c1	/	/	/	/	7	/
CC(C)C[C@H]1CN([C@@H](CC(C)C)CN2CCCC2CN2C(=S)NC[C@@H]2Cc2ccc(O)cc2)C(=S)N1CC1CCCCCC1 (some centres not stated)	/	2	5	27	/	/
COc1cccc(C=NNC(=O)C(=O)N2CCCC2)c1	/	/	/	/	4	/
CCCOc1cc(N)ccc1C(=O)OCCN(CC)CC	-4	1	-1	1	1	/
C=CCn1c(SCC(=O)c2ccc(OC)cc2)nnc1-c1cc2cccc(OC)c2o1	-3	3	0	6	3	/
Cc1ccc(Cl)cc1N1CCN(C(=O)Cc2csc(Nc3nc(=S)[nH]c4ccccc34)n2)CC1	4	-35	-2	63*	/	6
COc1ccc(C2Nc3ccccc3C(=O)N2Cc2ccco2)cc1CN1C(=O)c2ccccc2C1=O (configuration not stated)	-8	0	-2	39*!	-5	22
O=C1c2ccccc2C(=O)N1Cc1nc2ccccc2c(=O)n1Cc1ccco1	-2	/	0	/	2	/
CN(C)S(=O)(=O)c1cccc(NC(=O)/C=C/c2ccc(S(=O)(=O)N3CCOCC3)cc2)c1	-21	2	-1	-3	7	/
COc1c(Br)cc([N+](=O)[O-])c(OC)c1C(=O)NC(=O)Nc1c(Cl)cccc1Cl	-2	0	-13	-1	5	/
CCOc1cc(/C=C2\N=C(SC)SC2=O)cc([N+](=O)[O-])c1OC(C)=O	31	7	5	46*	8	2
CC(CC(=O)NCc1ccco1)=NNC(=O)COc1ccc(C)cc1	/	/	/	/	-1	/
O=C(/C=C/c1ccco1)Nc1ccc(N2CCCC2)cc1	18	-4	-1	36*	7	5
CC1Cc2ccccc2N1Cc1cc(=O)n2ccsc2n1 (configuration not stated)	-4	-22	-1	28*	-4	11
